The record followed here is ChEMBL document CHEMBL1208665, “Discovery of new 1,3,5-triazine scaffolds with potent activity against Mycobacterium tuberculosis H37Rv” (Eur J Med Chem, 2010).

Data set [1] in a line: Cytotoxicity against mouse BMDM after 48 hrs by MTS assay. It is filed as cell-based. Conditions: for Activity: bmdm, 48 h. The method, boiled down:
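Mouse femur bone marrow was flushed with DMEM + 10% FBS, 15% L-929 conditioned supernatant and non-essential amino acids. Cells were plated at 10⁵/well, medium was changed every 3rd day, and cells were used at day 5. Compounds were added in antibiotic-free FBS-DMEM for 48 h at 37 °C, 5% CO₂. Read-out was MTS, 2 h, A490, with DMSO wells taken as 100% survival.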
A general note: Tetrazolium dyes change colour on reduction, which living cells bring about.

Data set [2] deals with Mycobacterium tuberculosis. The data set is described as follows: Antimycobacterial activity against Mycobacterium tuberculosis H37Rv […] after 4 weeks. It is filed as functional. The method, boiled down:
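Agar-slant dilution against H37Rv. Compounds from 1.0 mg/mL DMSO stock, two-fold serial dilutions, were incorporated into OADC-supplemented medium (2 mL/tube final) and solidified slanted. Inoculum spread on the surface, incubated 37 °C for 4 weeks. Drug-free tubes served as control. MIC is the lowest concentration giving complete growth inhibition relative to the inoculum used.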

For data set [3], the system named is Vero. The data set is described as follows: (§1) Cytotoxicity against Vero cells after 24 hrs by MTS assay. It is filed as cell-based. To be noted: chlorocebus sabaeus, vero, 24 h. In short, it runs like this:
(§2)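 VERO cells were seeded at 20,000/well in MEM + 10% FBS with antibiotics and left to adhere overnight at 37 °C, 5% CO₂. Compound dilutions were added in MEM + 10% FBS for 24 h, with DMSO as negative control and a known toxic compound as positive control. Read-out was MTS, 2 h, A490, with DMSO wells taken as 100% survival.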

Data set [4] is described as follows: as §1. It is filed as cell-based. Conditions: chlorocebus sabaeus, Vero cells; read-out: MIC. The method, boiled down:
as §2

Values after ≈ are worked out from the molar mass of the structure shown. Where only a bound is given, the exact number is not on record here.

Take `CCNC1CN(c2nc(N3CCc4ccccc4C3)nc(N3CCc4ccccc4C3)n2)CCO1` (stereo not drawn): the Activity result is “Toxic” in data set [1] and “Non-toxic” in data set [3]. The MIC in data set [2] is 3.12 µg/mL (≈ 6.62 µM).
In the case of `CCCNc1nc(NCCC)nc(N2CCCCC2)n1`, in data set [1] (BMDM (bone marrow-derived macrophages), read-out: MIC), the MCC at 48 h was more than 12.5 µg/mL. In data set [2], this molecule came in with an MIC of 12.5 µg/mL (≈ 44.9 µM). Further, the MCC at 24 h in data set [4] is more than 12.5 µg/mL.
As to `CC(C)Nc1nc(NNC(=O)c2ccncc2)nc(N2CCCc3ccccc32)n1`, the Activity entry in data set [1] and in data set [3] was “Non-toxic” throughout. In addition, in data set [2], inhibition of growth (MIC) required 3.12 µg/mL (≈ 7.71 µM).
As for `O=C(NNc1nc(N2CCOCC2)nc(N2CCCc3ccccc32)n1)c1ccncc1`, the Activity entry in data set [1] and in data set [3] was “Non-toxic” in each case. In data set [2], this molecule gave an MIC of 3.12 µg/mL (≈ 7.21 µM).
As to `O=C(NNc1nc(N2CCCCC2)nc(N2CCc3ccccc3C2)n1)c1ccncc1`, the Activity result in data set [1] was “Toxic”; in data set [3] it was “Non-toxic”. Besides, 3.12 µg/mL (≈ 7.25 µM) was the least that counted as inhibitory in data set [2] (MIC).
Regarding `CCCCNc1nc(NNC(=O)c2ccncc2)nc(N2CCc3ccccc3C2)n1`, the Activity entry in data set [1] and in data set [3] was “Non-toxic” each time. The same molecule had an MIC in data set [2] of 3.12 µg/mL (≈ 7.46 µM).
On to `CC(C)(C)Nc1nc(NNC(=O)c2ccncc2)nc(N2CCc3ccccc3C2)n1`, for which the Activity entry is given as “Toxic” in data set [1] and “Non-toxic” in data set [3]. Inhibition of growth in data set [2] (MIC) required 3.12 µg/mL (≈ 7.46 µM).
With `CC(C)Nc1nc(NNC(=O)c2ccncc2)nc(N2CCc3ccccc3C2)n1`, the Activity entry in data set [1] and in data set [3] was “Non-toxic” each time. In addition, the minimum inhibitory concentration (MIC) in data set [2] amounted to 3.12 µg/mL (≈ 7.71 µM).
As to `O=C(NNc1nc(N2CCc3ccccc3C2)nc(N2CCc3ccccc3C2)n1)c1ccncc1`, the results for the Activity entry in data set [1] and in data set [3] were “Toxic” and “Non-toxic”, respectively. In data set [2], this molecule yielded an MIC of 3.12 µg/mL (≈ 6.52 µM).
Consider `O=C(NNc1nc(Nc2ncccn2)nc(N2CCCCC2)n1)c1ccncc1`, for which the Activity result in data set [1] and in data set [3] was “Non-toxic” in each case. Besides, in data set [2], the MIC came out at 3.12 µg/mL (≈ 7.95 µM).
Consider `CCCCNc1nc(NNC(=O)c2ccncc2)nc(N2CCCCC2)n1`, for which the Activity entry in data set [1] and in data set [3] was “Non-toxic” throughout. The same molecule showed an MIC in data set [2] of 3.12 µg/mL (≈ 8.42 µM).
Take `CC(C)Nc1nc(NNC(=O)c2ccncc2)nc(N2CCCCC2)n1`: the Activity entry in data set [1] and in data set [3] was “Non-toxic” each time. In data set [2], this molecule yielded an MIC of 3.12 µg/mL (≈ 8.75 µM).
Regarding `O=C(NNc1nc(Nc2ccccc2)nc(N2CCOCC2)n1)c1ccncc1`, the Activity result in data set [1] and in data set [3] was “Non-toxic” in each case. For the same molecule, the lowest concentration to inhibit growth in data set [2] (MIC) was 1.56 µg/mL (≈ 3.98 µM).
As for `COc1cc(-c2cc(SC)nc(Nc3nc(NC(C)C)nc(NC(C)C)n3)n2)cc(OC)c1OC`, the Activity entry in data set [1] and in data set [3] was “Toxic” each time. In data set [2], this molecule returned an MIC of 3.12 µg/mL (≈ 6.23 µM).
For `COc1cc(-c2cc(SC)nc(Nc3nc(NC(C)(C)C)nc(NC(C)(C)C)n3)n2)cc(OC)c1OC`, the results for the Activity entry in data set [1] and in data set [3] were “Toxic” and “Non-toxic”, respectively. Moreover, the MIC in data set [2] was 3.12 µg/mL (≈ 5.9 µM).
For `NNC(=O)c1ccncc1` [ISONIAZID], in that order: “Non-toxic”, “Non-toxic” and 0.025 µg/mL (≈ 0.182 µM).

In general, MIC refers to the lowest concentration found to suppress growth. Lower therefore signals inhibition by little substance.
